Measurements published in ChEMBL document CHEMBL3244155, “Inhibitory analogues of the luteinizing hormone-releasing hormone having D-aromatic residues in positions 2 and 6 and variation in position 3” (1978).
Calls of active or inactive are those of the source. No cut-off for these calls is given here. Non-standard residues stand in square brackets, D forms with d. Residues, ends and D or L forms follow the SMILES beside them. pGlu = O=C1CC[C@@H](C(=O)O)N1

How the values were obtained:
[1] = target: T1, Gonadotropin-releasing hormone receptor (Rattus norvegicus) (UniProt P30969); test: Antagonist activity at LH-RH receptor in Sprague-Dawley rat pituitary gland assessed as change in LHRH-stimulated LH release at 0.1 ug/ml preincubated for 4 hrs followed by LH-RH addition at 5th and 6th hr 5 mins post compound addition and measured for 6 hrs by RIA
T1 sequence (whole entry): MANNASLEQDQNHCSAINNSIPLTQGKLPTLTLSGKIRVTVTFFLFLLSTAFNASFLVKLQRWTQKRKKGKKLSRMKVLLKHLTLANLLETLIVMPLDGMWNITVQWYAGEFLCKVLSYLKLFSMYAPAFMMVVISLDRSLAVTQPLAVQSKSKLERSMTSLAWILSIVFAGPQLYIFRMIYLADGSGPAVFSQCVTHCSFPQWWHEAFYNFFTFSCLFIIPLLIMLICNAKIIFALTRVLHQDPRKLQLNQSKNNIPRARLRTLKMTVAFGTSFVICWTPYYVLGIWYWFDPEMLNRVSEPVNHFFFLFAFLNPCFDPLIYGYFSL
In short: (§1)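 Pituitaries from 20-day-old female Sprague-Dawley rats, two per 1 mL lactated Ringer's, shaken 6 h at 37 °C with medium changed each hour. Analogue added at hours 3–6. LH-RH 0.6 ng/mL medium added 5 min after peptide at hours 5 and 6. LH and FSH measured by RIA against rat standards. Change in ng/mL with SEM and p values.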

[2] = target: T1, Gonadotropin-releasing hormone receptor (Rattus norvegicus); test: Antagonist activity at LH-RH receptor in Sprague-Dawley rat pituitary gland assessed as change in LHRH-stimulated LH release at 1 ug/ml preincubated for 4 hrs followed by LH-RH addition at 5th and 6th hr 5 mins post compound addition and measured for 6 hrs by RIA; in short: as §1
[3] = target: T1, Gonadotropin-releasing hormone receptor (Rattus norvegicus); test: Antagonist activity at LH-RH receptor in Sprague-Dawley rat pituitary gland assessed as change in LHRH-stimulated LH release at 10 ug/ml preincubated for 4 hrs followed by LH-RH addition at 5th and 6th hr 5 mins post compound addition and measured for 6 hrs by RIA; in short: as §1
[4] = target: T1, Gonadotropin-releasing hormone receptor (Rattus norvegicus); test: Antagonist activity at LH-RH receptor in Sprague-Dawley rat pituitary gland assessed as change in LHRH-stimulated LH release at 100 ug/ml preincubated for 4 hrs followed by LH-RH addition at 5th and 6th hr 5 mins post compound addition and measured for 6 hrs by RIA; in short: as §1
[5] = target: T1, Gonadotropin-releasing hormone receptor (Rattus norvegicus); test: Agonist activity at LH-RH receptor in Sprague-Dawley rat pituitary gland assessed as change in LH release at 100 ug/ml measured for 6 hrs by RIA
In short: (§2)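 Two pituitaries from 20-day-old female Sprague-Dawley rats incubated 6 h at 37 °C in 1 mL lactated Ringer's with shaking. Medium removed hourly and replaced. Analogue alone added at hours 3–6. LH and FSH measured by RIA, expressed as ng/mL of medium against LH-LER-1240-2 and NIAMDD rat FSH RP-1 standards. Change reported with SEM.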

[6] = target: T1, Gonadotropin-releasing hormone receptor (Rattus norvegicus); test: Antagonist activity at LH-RH receptor in Sprague-Dawley rat pituitary gland assessed as change in LHRH-stimulated FSH release at 0.1 ug/ml preincubated for 4 hrs followed by LH-RH addition at 5th and 6th hr 5 mins post compound addition and measured for 6 hrs by RIA; in short: as §1
[7] = target: T1, Gonadotropin-releasing hormone receptor (Rattus norvegicus); test: Antagonist activity at LH-RH receptor in Sprague-Dawley rat pituitary gland assessed as change in LHRH-stimulated FSH release at 1 ug/ml preincubated for 4 hrs followed by LH-RH addition at 5th and 6th hr 5 mins post compound addition and measured for 6 hrs by RIA; in short: as §1
[8] = target: T1, Gonadotropin-releasing hormone receptor (Rattus norvegicus); test: Antagonist activity at LH-RH receptor in Sprague-Dawley rat pituitary gland assessed as change in LHRH-stimulated FSH release at 10 ug/ml preincubated for 4 hrs followed by LH-RH addition at 5th and 6th hr 5 mins post compound addition and measured for 6 hrs by RIA; in short: as §1
[9] = target: T1, Gonadotropin-releasing hormone receptor (Rattus norvegicus); test: Antagonist activity at LH-RH receptor in Sprague-Dawley rat pituitary gland assessed as change in LHRH-stimulated FSH release at 100 ug/ml preincubated for 4 hrs followed by LH-RH addition at 5th and 6th hr 5 mins post compound addition and measured for 6 hrs by RIA; in short: as §1
[10] = target: T1, Gonadotropin-releasing hormone receptor (Rattus norvegicus); test: Agonist activity at LH-RH receptor in Sprague-Dawley rat pituitary gland assessed as change in FSH release at 100 ug/ml measured for 6 hrs by RIA; in short: as §2
[11] = system: Rattus norvegicus; test: Antiovulatory activity in rat assessed as inhibition of ovulation at 750 ug, sc relative to vehicle-treated control; type: functional
In short: (§3)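 Rats with 4-day cycles given one sc injection of analogue in corn oil on proestrus, between 12 and 12:30 p.m. Controls received 0.3 mL corn oil. Ova shed were counted on estrus. Percent of rats with ovulation inhibited was recorded, with ova per ovulating rat ± SEM.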

[12] = system: Rattus norvegicus; test: Antiovulatory activity in rat assessed as inhibition of ovulation at 375 ug, sc relative to vehicle-treated control; type: functional; in short: as §3
[13] = system: Rattus norvegicus; test: Antiovulatory activity in rat assessed as inhibition of ovulation at 1500 ug, sc relative to vehicle-treated control; type: functional; in short: as §3

CC(C)C[C@H](NC(=O)[C@@H](Cc1ccccc1)NC(=O)[C@H](Cc1ccc(O)cc1)NC(=O)[C@H](CO)NC(=O)[C@H](CCCNC(=N)N)NC(=O)[C@@H](Cc1ccccc1)NC(=O)[C@@H]1CCC(=O)N1)C(=O)N[C@@H](CCCNC(=N)N)C(=O)N1CCC[C@H]1C(=O)NCC(N)=O
Activity [1]: 276 ng/mL | Activity [2]: 51 ng/mL | Activity [3]: 34 ng/mL | Activity [4]: 18 ng/mL | Activity [5]: inactive | Activity [6]: 5390 ng/mL | Activity [7]: 1390 ng/mL | Activity [8]: 380 ng/mL | Activity [9]: -133 ng/mL | Activity [10]: inactive | inhibition (INH) [11]: 40%

CSCC[C@H](NC(=O)[C@@H](Cc1ccccc1)NC(=O)[C@@H]1CCC(=O)N1)C(=O)N[C@@H](CO)C(=O)N[C@@H](Cc1ccc(O)cc1)C(=O)N[C@H](Cc1c[nH]c2ccccc12)C(=O)N[C@@H](CC(C)C)C(=O)N[C@@H](CCCNC(=N)N)C(=O)N1CCC[C@H]1C(=O)NCC(N)=O
Activity [1]: 77 ng/mL | Activity [2]: 52 ng/mL | Activity [4]: 10 ng/mL | Activity [5]: inactive | Activity [6]: 3270 ng/mL | Activity [7]: -291 ng/mL | Activity [9]: -672 ng/mL | Activity [10]: inactive | inhibition (INH) [11]: 20%

CC(C)C[C@H](NC(=O)[C@@H](Cc1ccccc1)NC(=O)[C@H](Cc1ccc(O)cc1)NC(=O)[C@H](CO)NC(=O)[C@@H](NC(=O)[C@@H](Cc1ccccc1)NC(=O)[C@@H]1CCC(=O)N1)[C@@H](C)O)C(=O)N[C@@H](CCCNC(=N)N)C(=O)N1CCC[C@H]1C(=O)NCC(N)=O
Activity [1]: 159 ng/mL | Activity [2]: 97 ng/mL | Activity [3]: 18 ng/mL | Activity [4]: 16 ng/mL | Activity [5]: inactive | Activity [6]: 5470 ng/mL | Activity [7]: 2450 ng/mL | Activity [8]: 751 ng/mL | Activity [9]: 379 ng/mL | Activity [10]: inactive | inhibition (INH) [11]: 0%

CC(C)C[C@H](NC(=O)[C@@H](Cc1ccccc1)NC(=O)[C@H](Cc1ccc(O)cc1)NC(=O)[C@H](CO)NC(=O)CN(C)C(=O)[C@@H](Cc1ccccc1)NC(=O)[C@@H]1CCC(=O)N1)C(=O)N[C@@H](CCCNC(=N)N)C(=O)N1CCC[C@H]1C(=O)NCC(N)=O
Activity [1]: 339 ng/mL | Activity [2]: 127 ng/mL | Activity [3]: 22 ng/mL | Activity [4]: 13 ng/mL | Activity [5]: inactive | Activity [6]: 4590 ng/mL | Activity [7]: 3450 ng/mL | Activity [8]: 518 ng/mL | Activity [9]: 321 ng/mL | Activity [10]: inactive | inhibition (INH) [11]: 50%

CC(C)C[C@H](NC(=O)[C@@H](Cc1ccccc1)NC(=O)[C@H](Cc1ccc(O)cc1)NC(=O)[C@H](CO)NC(=O)[C@@H]1CCCN1C(=O)[C@@H](Cc1ccccc1)NC(=O)[C@@H]1CCC(=O)N1)C(=O)N[C@@H](CCCNC(=N)N)C(=O)N1CCC[C@H]1C(=O)NCC(N)=O ([pGlu][dF]PSY[dF]LRPG-NH2)
Activity [1]: 46 ng/mL | Activity [2]: 17 ng/mL | Activity [4]: 12 ng/mL | Activity [5]: inactive | Activity [6]: 1380 ng/mL | Activity [7]: 280 ng/mL | Activity [9]: 179 ng/mL | Activity [10]: inactive | inhibition (INH) [12]: 20% | inhibition (INH) [11]: 100%

CC(C)C[C@H](NC(=O)[C@@H](Cc1c[nH]c2ccccc12)NC(=O)[C@H](Cc1ccc(O)cc1)NC(=O)[C@H](CO)NC(=O)[C@@H](Cc1ccccc1)NC(=O)[C@@H](Cc1ccccc1)NC(=O)[C@@H]1CCC(=O)N1)C(=O)N[C@@H](CCCNC(=N)N)C(=O)N1CCC[C@H]1C(=O)NCC(N)=O
Activity [1]: 97 ng/mL | Activity [2]: 39 ng/mL | Activity [4]: 10 ng/mL | Activity [5]: inactive | Activity [6]: 2120 ng/mL | Activity [7]: 70 ng/mL | Activity [9]: -814 ng/mL | Activity [10]: inactive | inhibition (INH) [11]: 40%

CC[C@H](C)[C@H](NC(=O)[C@@H](Cc1ccccc1)NC(=O)[C@@H]1CCC(=O)N1)C(=O)N[C@@H](CO)C(=O)N[C@@H](Cc1ccc(O)cc1)C(=O)N[C@H](Cc1c[nH]c2ccccc12)C(=O)N[C@@H](CC(C)C)C(=O)N[C@@H](CCCNC(=N)N)C(=O)N1CCC[C@H]1C(=O)NCC(N)=O
Activity [1]: 143 ng/mL | Activity [2]: 21 ng/mL | Activity [4]: 68 ng/mL | Activity [5]: inactive | Activity [6]: 2310 ng/mL | Activity [7]: -348 ng/mL | Activity [9]: 645 ng/mL | Activity [10]: inactive | inhibition (INH) [11]: 0%

CC(C)C[C@H](NC(=O)[C@@H](Cc1c[nH]c2ccccc12)NC(=O)[C@H](Cc1ccc(O)cc1)NC(=O)[C@H](CO)NC(=O)[C@@H](NC(=O)[C@@H](Cc1ccccc1)NC(=O)[C@@H]1CCC(=O)N1)C(C)C)C(=O)N[C@@H](CCCNC(=N)N)C(=O)N1CCC[C@H]1C(=O)NCC(N)=O
Activity [1]: 44 ng/mL | Activity [2]: -32 ng/mL | Activity [4]: 7 ng/mL | Activity [5]: inactive | Activity [6]: 3010 ng/mL | Activity [7]: -1140 ng/mL | Activity [9]: 110 ng/mL | Activity [10]: inactive | inhibition (INH) [11]: 16% | inhibition (INH) [13]: 60%
